Screening results (PubChem BioAssay)
The list is not random: actives were taken first. Their share in the collection is about 1.3%.
GRK2 inh: compounds blocking aptamer binding on GRK2 – biochemical, human GRK2, bead flow cytometry, HTS, primary screen. Beta-adrenergic receptor kinase 1 (Homo sapiens), P25098. FAM-aptamer displacement from GRK2. inhibition of aptamer binding, % at 10 µM. 330,000 compounds, 0.59% hits;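 active means inhibition of aptamer binding above 40%, roughly 3 SD of noise, on plates passing a quality check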;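 further: median bead fluorescence of bound FAM aptamer so fluorescent compounds give negative values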
Target sequence (P25098 whole entry, looked up): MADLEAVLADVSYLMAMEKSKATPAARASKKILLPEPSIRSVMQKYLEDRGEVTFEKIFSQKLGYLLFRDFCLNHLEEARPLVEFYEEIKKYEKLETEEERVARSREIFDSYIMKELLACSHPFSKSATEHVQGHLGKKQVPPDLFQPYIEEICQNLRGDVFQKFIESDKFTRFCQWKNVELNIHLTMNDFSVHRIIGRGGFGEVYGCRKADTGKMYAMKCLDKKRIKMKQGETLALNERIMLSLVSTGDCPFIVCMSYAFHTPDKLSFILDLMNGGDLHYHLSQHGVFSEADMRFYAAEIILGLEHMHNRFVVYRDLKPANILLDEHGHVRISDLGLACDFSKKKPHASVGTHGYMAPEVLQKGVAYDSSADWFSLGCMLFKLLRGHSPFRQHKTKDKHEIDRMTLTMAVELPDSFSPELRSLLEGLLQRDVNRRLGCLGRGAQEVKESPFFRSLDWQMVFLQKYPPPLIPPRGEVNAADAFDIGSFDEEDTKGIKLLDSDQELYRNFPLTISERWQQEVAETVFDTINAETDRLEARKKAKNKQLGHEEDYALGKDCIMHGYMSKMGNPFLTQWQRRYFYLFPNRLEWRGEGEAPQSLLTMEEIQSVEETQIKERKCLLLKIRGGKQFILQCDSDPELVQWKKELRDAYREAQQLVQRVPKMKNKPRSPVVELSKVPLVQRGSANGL
MEX-5 binding: MEX-5 zinc finger RNA-binding disruptors – biochemical, C. elegans, fluorescence polarization, MLPCN library, primary screen; MEX-5/FITC-TCR2 RNA binding; stronger effect = lower value; activity score (negative = inhibition of binding), % at 10 µM; 300,000 compounds, 0.38% hits;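 active means inhibition past about -25% in most replicates, and total fluorescence under double the plate's negative control median, limit read from the data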;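 further: 0% = DMSO and -100% = 5 µM competing unlabeled TCR2 RNA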
Keap1-Nrf2 PPI: Keap1-Nrf2 protein-protein interaction inhibitors, primary screen, biochemical, fluorescence polarization, single point; 340,000 compounds, 0.15% hits; inhibition, % at 9.4 µM; AID 504523, 2011; Keap1 Kelch-Nrf2 peptide fluorescence polarization, 1536-well; in the data active means inhibition above about 12%;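 further: human Keap1 Kelch domain with fluorescein labeled Nrf2 9mer peptide probe; 0% = neutral control wells and 100% = peptide positive control; higher means more block of Keap1 binding to Nrf2 peptide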
T cell modulator: modulators of CD8 T cell-vesicle binding, primary screen, mouse 2C CD8+ T cells, flow cytometry | AID 2052, 2009 | response (vesicle binding), % at 7 µM | 2C CD8+ T cell-vesicle binding; stronger effect = lower value | 330,000 compounds, 0.068% hits;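 active means response, share of CD8 T cells binding vesicles, and their 90th percentile fluorescence all below set limits, cut at about 80% in these data, passing the limit was not always enough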;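 further: values below 100% mean blocked vesicle binding to the CD8+ T cells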
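Material: 2C TCR transgenic mouse naive CD8+ T cells, MACS-purified. Also added: QL9-charged Drosophila Ld/ICAM-1/B7-1 vesicles. Timing: binding 1.5 h at 37 °C. Measured by: high-throughput flow cytometry with anti-B7-1 and anti-CD8 staining. Read-out: percent CD8+ FL2 mean versus row control. Controls: Unloaded micro-vesicles (low), QL9 vesicles with 0.7% DMSO (high).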
C-LANA FP: inhibitors of KSHV C-LANA binding to DNA, primary screen, biochemical, fluorescence polarization, FAM-LBS DNA, MBP-C-LANA, single point. Kaposi's sarcoma herpesvirus LANA C-terminal domain (residues 932-1162) DNA binding. inhibition, % at 9 µM. 340,000 compounds, 0.078% hits. AID 504423, 2011;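 active means highest replicate inhibition at or above 60% at 9 µM, even if other replicates fall short; inactive means all replicates below 60% inhibition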;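 further: 0% = neutral control wells and 100% = 4 µM acridine orange control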
EBV gp42 block: Epstein-Barr virus gp42 inhibitors, primary screen, biochemical, uHTS, fluorescence polarization; Glycoprotein 42 (Epstein-Barr virus (strain AG876)), Q1HVG2; Fluorescence polarization binding assay, mP read-out; inhibition, % (tested at 21.74 µM); 220,000 compounds, 0.42% hits; in the data active means inhibition above about 50%
GRK2 CP1: GRK2 aptamer-displacing inhibitors, retest, confirmation, biochemical, cherry pick 1, bead flow cytometry; shares compounds with GRK2 inh; bead-bound GRK2, FAM-aptamer displacement; aptamer displacement, % at 10 µM; 2,000 compounds, 4% hits; AID 504451, 2011;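 active means aptamer displacement above 40%, near three times the noise of non-fluorescent compounds, on plates passing quality checks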;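 further: negative values mostly reflect intrinsic compound fluorescence rather than true enhancement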
Aptamer quench 1: quenches fluorescent RNA aptamer, GRK2 hit artifact; shares compounds with GRK2 inh; Fluorescent RNA aptamer beads, quenching, flow cytometry; stronger effect = higher value; fluorescence change (kMESF span), kMESF (test concentration not listed); 110 tested, under 10 active;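 active means compounds whose bead fluorescence drops by more than 37 kMESF across the dose range, marking them as dye quenchers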
FAM quench CP1: quenches fluorescent RNA aptamer, GRK2 hit artifact | shares compounds with GRK2 inh | Carboxyfluorescein RNA aptamer on beads, flow cytometry quenching; stronger effect = lower value | fluorescence response (% of DMSO), % at 10 µM | 2,000 tested, under 10 active | AID 504580;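 active means compounds that quench the bead-bound fluorescent RNA probe, cutting fluorescence to under half of the solvent control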;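 further: counterscreen run without GRK2 so only probe quenching by compound is measured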
GRK2 confirm 2: GRK2 aptamer-displacing inhibitors, hit retest, confirmation, biochemical, cherry pick 2, bead flow cytometry | inhibition of aptamer binding, % at 10 µM | shares compounds with GRK2 inh | 360 tested, under 10 active | bead-bound GRK2, FAM-aptamer displacement | AID 504782, 2011;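 active means inhibition of aptamer binding above 40%, about triple the noise seen with nonglowing compounds, on plates passing quality control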;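 further: negative values mostly come from compounds that fluoresce themselves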
Aptamer quench 2: fluorescence quenching of FAM-labeled RNA aptamer, dose response, artefact control for GRK2 aptamer inhibitor project, biochemical, flow cytometry, cherry pick 2; shares compounds with GRK2 inh; Streptavidin beads; change in fluorescence (kMESF span), kMESF (test concentration not listed); 25 tested, under 10 active; AID 504819, 2011;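 active means compounds quenching the bead-bound labeled aptamer, with fluorescence dropping by more than 37 kMESF over the dose range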
FAM quench SP: aptamer fluorescence quenching in GRK2 counter-screen; shares compounds with GRK2 inh; carboxyfluorescein RNA aptamer beads, flow cytometry quenching; stronger effect = lower value; fluorescence response vs DMSO, % at 10 µM; 360 tested, under 10 active; AID 588494;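 active means response vs DMSO under 50%, meaning signal dropped by over half, treated as fluorescence quencher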;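 further: labelled aptamer on streptavidin beads without GRK2 as a quench counter-screen; 100% = bead fluorescence of DMSO wells and lower means quenching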
FAM quench DR: quenchers of FAM-labeled RNA aptamer fluorescence, dose response, artefact control for GRK2 aptamer binding project, biochemical, powder set 1, flow cytometry; 35 tested, under 10 active; AID 588496, 2011; fluorescence ratio to DMSO, % at 11.1 µM; Bead-bound FAM RNA aptamer fluorescence quenching; stronger effect = lower value; shares compounds with GRK2 inh;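 active means compounds that dim the fluorescent label, raw bead signal shifting by over 33 units between lowest and highest dose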
* hit, by the source's call; i = inactive; ? = inconclusive; · = no result shown.

SMILES	GRK2 inh	MEX-5 binding	Keap1-Nrf2 PPI	T cell modulator	C-LANA FP	EBV gp42 block	GRK2 CP1	FAM quench CP1	others
Nc1ncnc2c1ncn2[C@@H]1O[C@H](CNCc2ccccc2OC2OC(CO)C(O)C(O)C2O)[C@@H](O)[C@H]1O (stereo partly specified)	0	·	-4	·	2	·	·	·
Cc1ccc(-c2c(C)sc3ncn(CC(=O)N4CCOCC4)c(=O)c23)cc1C	0	-2	-6	336	2	-5	·	·
CC1CN(C(=O)CS(=O)(=O)Cc2ccc(Cl)cc2)CC(C)O1 (stereo unspecified)	0	1	0	278	0	·	·	·
COc1ccc(CSC2=CS(=O)(=O)c3ccccc3N2)cc1	1	-1	-7	443	-1	6	·	·
CCN(CC(=O)NCc1cccs1)C(=O)c1cccc(S(=O)(=O)NC)c1	48*	-2	-2	396	-2	·	-3	96
O=C(OCc1nnc(-c2ccccc2)o1)C1CC(=O)N(CCc2ccccc2)C1 (stereo unspecified)	3	·	-4	458	40	·	1	102
O=c1[nH]c2ccccc2nc1/C=C/c1ccccc1	52*	-5	-4	209	3	-1	2	100
O=C(COC(=O)Cc1cccs1)Nc1ccc(OC(F)(F)F)cc1	0	0	-2	742	1	·	·	·
O=C(NN1C(=O)/C(=C/c2ccc(O)cc2)SC1=S)c1cccc(O)c1	9	?	-58	388	-44	·	·	·
O=C(CCS(=O)(=O)c1ccc(Br)cc1)NCc1ccco1	63*	1	-5	204	3	·	28	99	Aptamer quench 1=-2.9;Aptamer quench 2=2
NS(=O)(=O)c1ccc(NC(=S)N2CCC(O)CC2)cc1	91*	-1	-2	i	-1	0	2	99
Cc1nc(-c2nc(CC(=O)NNC(=O)c3ccc(Cl)cc3)cs2)cs1	47*	-1	-4	165	0	-7	1	107
COc1ccccc1N(CC(=O)NC1CCCC1)C(=O)CCC(=O)Nc1cc(C)on1	0	-3	-3	91	-2	4	·	·
COc1ccc(-c2cc(CNS(=O)(=O)c3cc(OC)ccc3OC)on2)cc1	3	-4	-3	243	0	·	·	·
Cc1ccc(-n2nc(C)c(C(=O)Nc3cccc(C(=O)NC4CC4)c3)n2)c(C)c1	0	·	-2	238	1	·	-1	103
O=C(CCc1n[nH]c(=O)[nH]c1=O)N1CCCCC1	30	-3	0	416	0	-6	1	100
CC1(C)Cc2c(sc(NC(=O)COc3cccc4ccccc34)c2C#N)C(C)(C)N1	63*	-4	4	54	1	-16	-35	131
CSc1ccc(/C=C/C(=O)c2ccc(NC(C)=O)cc2)cc1	88*	-8	-3	573	3	-19	-4	96
O=C(NN=C(Cc1ccccc1)Cc1ccccc1)c1ccccc1F	86*	3	2	304	0	-26	1	101
COC(=O)c1ccc(S(=O)(=O)NCc2ccco2)o1	47*	0	-4	874	4	-8	0	102
CCOc1cc(C(=O)O)cc(Cl)c1OCC#N	4	-2	-1	157	3	-21	·	·
Cc1c(CN2CCC(CO)(CCOc3ccccc3)CC2)[nH]c2c(Cl)cccc12	0	1	1	108	-1	44	·	·
CCOc1ccc(N(CC(=O)NCc2ccccc2OC)S(C)(=O)=O)cc1	53*	-1	-1	239	0	-10	0	98
CN(C)C(CNC(=O)c1coc2ccccc2c1=O)c1ccccc1 (stereo unspecified)	1	0	2	115	-1	·	·	·
CCn1c(=O)c(C(=O)NNC(=O)c2cccc(Cl)c2)c(O)c2ccccc21	54*	-1	-8	286	0	·	-9	105
O=C(CCS(=O)(=O)c1ccc(Br)cc1)NCc1cccs1	94*	0	-4	280	1	17	58*	96	Aptamer quench 1=2.1;Aptamer quench 2=4.1;FAM quench DR=98
Cc1cc(NC(=O)CSc2nc3c(c(-c4cccnc4)c2C#N)CCC3)no1	77*	0	5	260	1	-15	1	90
O=C(CSc1ccccc1)Nc1ccc(-c2nc3ccccc3[nH]2)cc1	100*	2	-7	153	-2	-29	·	·	GRK2 confirm 2=12;FAM quench SP=101
